Source: ChEMBL document CHEMBL1122744, “2-Chloroethyl (methylsulfonyl)methanesulfonate and related (methylsulfonyl)methanesulfonates. Antineoplastic activity in vivo” (J Med Chem, 1984)

Key:
Mus musculus [1] = experiment: Change in weight by day 5, obtained by subtracting treated groups of animals minus control groups of animals at dose 6 mg/kg in exp1.; format: functional
Procedure, shortened: (§1)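 Mice were inoculated ip with 10^6 P388 leukemia cells on day 0, when treated and control mice weighed 19–22 g. Treatment was given ip once daily on days 1–5, within about 5 min of preparing the solution or suspension. Groups of six (occasionally five) were treated, with 30 untreated inoculated mice as controls. The day-5 weight change is the mean treated change minus the mean control change.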

Mus musculus [2] = experiment: Change in weight by day 5, obtained by subtracting treated groups of animals minus control groups of animals at dose 6 mg/kg in exp2; format: functional
Procedure, shortened: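 Mice were inoculated ip with 10^6 P388 leukemia cells on day 0 and weighed 19–22 g that day. Compound was given ip once daily on days 1–5, within about 5 min of preparing the solution or suspension, to groups of six (occasionally five). Thirty inoculated untreated mice served as controls. The value is the average weight change of treated mice minus that of controls on day 5.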

Mus musculus [3] = experiment: Change in weight by day 5, obtained by subtracting treated groups of animals minus control groups of animals at dose 12 mg/kg in exp1; format: functional; procedure, shortened: as §1
Mus musculus [4] = experiment: Change in weight by day 5, obtained by subtracting treated groups of animals minus control groups of animals at dose 12 mg/kg in exp2; format: functional; procedure, shortened: as §1
Mus musculus [5] = experiment: Change in weight by day 5, obtained by subtracting treated groups of animals minus control groups of animals at dose 25 mg/kg in exp2; format: functional; procedure, shortened: as §1
Mus musculus [6] = experiment: Mortality by day 5 expressed as number of mice died to the total treated at dose 12 mg/kg in exp1; 0/6; format: ADME, organism-based; set-up: dose 12 mg/kg; settings: in vivo
Mus musculus [7] = experiment: Mortality by day 5 expressed as number of mice died to the total treated at dose 12 mg/kg in exp2; 1/6; format: ADME, organism-based; set-up: dose 12 mg/kg; settings: in vivo
Mus musculus [8] = experiment: Median survival time of the treated control groups, in which there are no 30-day survivors at dose 12 mg/kg in exp1; format: functional
Mus musculus [9] = experiment: Median survival time of the treated control groups, in which there are no 30-day survivors at dose 12 mg/kg in exp2; format: functional
Mus musculus [10] = experiment: Mortality by day 5 expressed as number of mice died to the total treated at dose 6 mg/kg in exp1; 0/5; format: ADME, organism-based; set-up: dose 6 mg/kg; settings: in vivo
Mus musculus [11] = experiment: Mortality by day 5 expressed as number of mice died to the total treated at dose 6 mg/kg in exp2; 0/6; format: ADME, organism-based; set-up: dose 6 mg/kg; settings: in vivo
Mus musculus [12] = experiment: Mortality by day 5 expressed as number of mice died to the total treated at dose 25 mg/kg in exp1; 0/6; format: ADME, organism-based; set-up: dose 25 mg/kg; settings: in vivo
Mus musculus [13] = experiment: Mortality by day 5 expressed as number of mice died to the total treated at dose 25 mg/kg in exp1; 6/6; format: ADME, organism-based; set-up: dose 25 mg/kg; settings: in vivo
Mus musculus [14] = experiment: Mortality by day 5 expressed as number of mice died to the total treated at dose 25 mg/kg in exp2; 4/6; format: ADME, organism-based; set-up: dose 25 mg/kg; settings: in vivo
Mus musculus [15] = experiment: Median survival time of the untreated control groups, in which there are no 30-day survivors at dose 6 mg/kg in exp1; format: functional
Mus musculus [16] = experiment: Median survival time of the untreated control groups, in which there are no 30-day survivors at dose 6 mg/kg in exp2; format: functional
Mus musculus [17] = experiment: Median survival time of the untreated control groups, in which there are no 30-day survivors at dose 25 mg/kg in exp1; format: functional
Mus musculus [18] = experiment: Median survival time of the treated control groups, in which there are no 30-day survivors at dose 6 mg/kg in exp2; format: functional
Mus musculus [19] = experiment: Median survival time of the untreated control groups, in which there are no 30-day survivors at dose 12 mg/kg in exp1; format: functional
[20] = Median survival time of the untreated control groups, in which there are no 30-day survivors at dose 12 mg/kg in exp2; format: functional
[21] = Ratio of median survival times for non-survivors at dose 6 mg/kg in exp2; format: functional
Mus musculus [22] = experiment: Median survival time of the untreated control groups, in which there are no 30-day survivors at dose 25 mg/kg in exp2; format: functional
[23] = Ratio of median survival times for non-survivors at dose 12 mg/kg in exp1; format: functional
Procedure, shortened: (§2)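 Mice were inoculated ip with 10^6 P388 leukemia cells on day 0. Groups of six (occasionally five) were dosed ip qd on days 1–5 with fresh suspensions; 30 mice served as untreated controls. Deaths were recorded daily up to day 60. T/C% compares the median survival of treated non-survivors (<60 days) with the control median. Medians used grouped data when there were no 30-day survivors, otherwise ungrouped data. t = toxic.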

[24] = Ratio of median survival times for non-survivors at dose 12 mg/kg in exp2; format: functional; procedure, shortened: as §2
[25] = Ratio of median survival times for non-survivors at dose 25 mg/kg in exp1; t= toxic; format: ADME, organism-based; set-up: dose 25 mg/kg; settings: in vivo
[26] = Ratio of median survival times for non-survivors at dose 25 mg/kg in exp2; t= toxic; format: ADME, organism-based; set-up: dose 25 mg/kg; settings: in vivo
[27] = Ratio of median survival times for non-survivors at dose 6 mg/kg in exp1; format: functional
Mus musculus [28] = experiment: Median survival time of the treated control groups, in which there are no 30-day survivors at dose 6 mg/kg in exp1; format: functional

## COS(=O)(=O)CS(C)(=O)=O
Mus musculus [1]
  Change in weight: 0
Mus musculus [2]
  Change in weight: -0.8
Mus musculus [3]
  Change in weight: -4.1
Mus musculus [4]
  Change in weight: -2.8
Mus musculus [5]
  Change in weight: -2.8
Mus musculus [6]
  Mortality: 0
Mus musculus [7]
  Mortality: 1
Mus musculus [8]
  Median survival time: 14
Mus musculus [9]
  Median survival time: 13.7
Mus musculus [10]
  Mortality: 0
Mus musculus [11]
  Mortality: 0
Mus musculus [12]
  Mortality: 0
Mus musculus [13]
  Mortality: 6
Mus musculus [14]
  Mortality: 4
Mus musculus [15]
  Median survival time: 10.7
Mus musculus [16]
  Median survival time: 10.7
Mus musculus [17]
  Median survival time: 10.7
Mus musculus [18]
  Median survival time: 13.4
Mus musculus [19]
  Median survival time: 10.7
[20]
  Median survival time: 10.7
[21]
  Ratio: 125
Mus musculus [22]
  Median survival time: 10.7
[23]
  Ratio: 130
[24]
  Ratio: 128
[25]
  Ratio: Toxic
[26]
  Ratio: Toxic
[27]
  Ratio: 135
Mus musculus [28]
  Median survival time: 14.5
